Assay outcomes deposited in PubChem BioAssay by several laboratories.
This is a sample that favours compounds with a hit; in the whole collection about 1.3% have one here.
Efflux pump mplx: blocks antifungal efflux pumps in multiplex yeast assay | S. cerevisiae Candida pump triplex, Nile Red efflux | inhibition, % at 10 µM | actives 0.44% (n = 330,000) | AID 485275;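 active = plate passing quality check with inhibition over a set limit, or well fluorescence over plate mean plus 4 SD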;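 note: Nile Red retained in pooled yeast measured as flow cytometry median fluorescence; 0% = buffer negative control and 100% = Enniatin B positive control; higher means more Nile Red kept so more efflux inhibition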
MT1-MMP act inh: blocks activation of human MT1-MMP. GFP/RFP ratio change, % at 20 µM. HT1080 RFP-PRO-GFP cells, GFP/RFP ratio fluorescence, overnight; percent of plate control window, DMSO zero. P50281. actives 0.061% (n = 360,000);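 active = GFP/RFP ratio change of at least 30% with cell ATP level not reduced by more than half and red fluorescence within 50% of control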
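system = RFP-PRO-GFP reporter HT1080 cells | dosing = 20 µM single dose, 1% DMSO | timing = overnight cell settling, then overnight compound exposure, 37 °C, 5% CO2 | read-out basis = GFP/RFP fluorescence ratio | controls = DMSO and RFP-L50D-GFP cell wells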
TAG inh: inhibitors of triacylglycerol accumulation; H9c2 cells, Nile Red lipid (TAG) fluorescence; cells loaded with 200 µM oleic acid; inhibition, % at 12.5 µM; actives 0.66% (n = 230,000);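 active = pattern-corrected inhibition of lipid staining of at least 50% with the nuclear-stain viability signal not falling by more than 50%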;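 note: 0% = DMSO wells and 100% = triacsin C control wells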
sPLA2-III inh: Inhibits HGIII-sPLA2 liposome hydrolysis, primary screen | Q9NZ20 | QFRET BODIPY PC-A2 liposome hydrolysis, fluorescence | inhibition, % at 12.2 µM | actives 0.56% (n = 370,000);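 active = inhibition above mean plus 3 SD of compounds lying within the high and low control bounds, cut at about 19% in these data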;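 note: 0% = median of test compound wells and 100% = no enzyme DMSO wells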
Target sequence (Q9NZ20 whole entry, looked up): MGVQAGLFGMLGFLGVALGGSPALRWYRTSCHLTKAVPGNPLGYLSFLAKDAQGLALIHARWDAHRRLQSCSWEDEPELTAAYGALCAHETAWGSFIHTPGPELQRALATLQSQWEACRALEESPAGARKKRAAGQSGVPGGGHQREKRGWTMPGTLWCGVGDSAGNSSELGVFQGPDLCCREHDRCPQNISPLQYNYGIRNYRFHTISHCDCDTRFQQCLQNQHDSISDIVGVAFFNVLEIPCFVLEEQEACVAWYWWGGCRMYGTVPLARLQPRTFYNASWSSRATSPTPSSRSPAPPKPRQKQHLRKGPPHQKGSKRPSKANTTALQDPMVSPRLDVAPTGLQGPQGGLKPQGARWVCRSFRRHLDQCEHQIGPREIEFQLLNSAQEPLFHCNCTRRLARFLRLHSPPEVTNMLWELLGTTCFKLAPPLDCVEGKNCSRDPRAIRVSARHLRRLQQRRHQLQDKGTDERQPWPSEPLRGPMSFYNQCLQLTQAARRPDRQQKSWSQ
sPLA2 confirm: human GIII-sPLA2 inhibition, confirmation | recombinant hGIII-sPLA2, BODIPY PC-A2 QFRET fluorescence | AID 743280 | shares compounds with sPLA2-III inh | actives 34% (n = 2,000) | inhibition, % at 12.2 µM;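 active = mean inhibition across triplicates above the hit cutoff set in the earlier primary screen, cut at about 19% in these data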;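 note: 0% = enzyme with DMSO and 100% = DMSO wells lacking enzyme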
BODIPY interf: optically interferes with 535nm fluorescence in sPLA2 counter-screen | shares compounds with sPLA2-III inh | BODIPY FL product fluorescence interference, QFRET | inhibition, % at 12.2 µM | actives 8.5% (n = 2,000) | AID 743282;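 active = average inhibition above the solvent-only control mean plus 3 SD, cut at about 6% in these data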;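 note: 0% = DMSO with substrate plus product and 100% = DMSO with substrate alone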
535nm interf DR: counter-screen for HGIII-sPLA2 inhibitors: 535nm fluorescence interference, dose response; shares compounds with sPLA2-III inh; BODIPY FL product fluorescence interference, cell-free; IC50, µM; AID 743455; 240 tested, under 10 active;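 active = IC50 at or below 10 µM; inactive = IC50 above 10 µM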
* hit, by the source's call; x = no result shown; ! = not confirmed by another sample.

SMILES	Efflux pump mplx	MT1-MMP act inh	TAG inh	sPLA2-III inh	sPLA2 confirm	BODIPY interf	others
CCOC(=O)c1ccc(N2CCN(c3ccccc3F)CC2)c(NC(=O)Nc2cccc(OC)c2)c1	-0.2	-8.0	x	21.4*	-9.8	-16.3
COc1ccc(-c2c(C)nc3c(-c4ccc(F)cc4)cnn3c2N)cc1	0.6	4.8	x	19.3*	1.8	-6.5
CCCOc1ccc(/C=N/Nc2ccccc2[N+](=O)[O-])c(O)c1	0.1	14.9	x	6.7	x	x
C=CCN1C(=O)[C@@H](CC(=O)NCc2cccc3ccccc23)[C@]2(C(=O)OC)CCCCC=C12	x	x	x	-6.2	x	x
CC(=O)N1CCN(c2ccc(NCc3ccc(-c4ccc(Br)cc4)o3)cc2)CC1	0.0	11.4	-9.5	19.6*	19.7*	-20.6
O=C(/C=C/c1cccnc1)c1ccc(O)cc1	0.0	-2.8	-7.9	22.3*	3.6	-6.9
COc1ccc(-c2csc(NC(=S)NC(=O)/C=C/c3ccco3)n2)cc1OC	-0.2	-6.0	x	-6.2	x	x
CN(C)C(=O)c1cccc(-c2cnc3c(NC=O)cc(-c4cc(F)c(F)c(F)c4)cn23)c1	x	-2.1	23.2	1.9	x	x
COc1ccc(/C=C/C(=O)NC(=S)NNC(=O)c2ccco2)cc1OC	-0.1	9.3	-2.7	20.1*	25.3*	-22.9
O=C(Cc1ccc(Nc2nc(=S)[nH]c3ccccc23)cc1)NC1CCCCC1	-0.1	x	x	21.3*	13.7	-0.5
COc1ccc(/C(C)=N/NC(=O)c2cccc(S(=O)(=O)N3CCCC3)c2)c(O)c1	-0.1	7.1	16.7	34.8*	24.4*	-6.2
Cc1ccc(NC(=O)C2CCN(S(=O)(=O)c3ccc4c(c3)CCCC(=O)N4)CC2)c(Br)c1	-0.1	4.2	x	-13.6	x	x
NC(=S)N/N=C/c1c(O)ccc2ccccc12	0.1	-1.6	-19.8	35.1*	21.1*	-0.5
O=C(O)CCCNC(=O)C(c1ccccc1)c1ccccc1	0.0	4.7	x	20.9*!	-2.0	-6.4
CCn1c(C)nc2cc(C(=O)NNC(=S)Nc3ccc(C)cc3)ccc21	-0.3	5.2	6.3	19.9*	27.4*	0.5
Cc1ccc(-n2nnnc2CNC(=O)c2ccc([N+](=O)[O-])o2)cc1C	-0.1	-4.7	59.6	9.3	x	x
c1cc(-c2nnc3n2N=C(c2ccc4c(c2)OCO4)CS3)ccn1	x	x	x	21.8*	-0.2	-10.0
COc1ccccc1-c1cc(C(F)(F)F)nc(S(=O)(=O)CCCC(=O)NCc2ccc(F)cc2)n1	0.0	4.7	81.6	-2.2	x	x
O=C1CCCC2=C1C1(CCCCC1)N=C(Nc1nc3ccccc3o1)N2	0.0	-42.7	13.8	-4.7	x	x
Cc1cc(Cl)ccc1OC(C)C(=O)Nc1ccc(C(=O)Nc2ccccc2C(=O)O)cc1 (configuration not stated)	0.4	3.5	15.6	-48.1	x	x
COCCCn1c(SCC(=O)OC2CCCCC2)nnc1-c1ccco1	-0.1	5.6	x	x	x	x
Cc1cc(C(=O)NNC(=S)NC2CCCCC2)cs1	0.1	1.5	-10.2	25.4*	37.0*	1.7	535nm interf DR=>122
Cc1ccc(Cn2nnc3c(=O)[nH]c(C4CCN(S(=O)(=O)c5cc(C)ccc5C)CC4)nc32)cc1	0.0	7.7	x	-37.9	x	x
COc1ccc(/C=C/C(=O)NCCSCc2ccco2)cc1OC	-0.2	0.1	2.5	-4.8	x	x
CCCSc1nc2c([nH]1)c(=O)n(C)c(=S)n2C	x	4.7	2.0	19.7*	6.7	1.1
SMILES	Efflux pump mplx	MT1-MMP act inh	TAG inh	sPLA2-III inh	sPLA2 confirm	BODIPY interf	others
COc1ccc(CC(=O)NNC(=O)c2cnccn2)cc1	-0.1	-1.8	x	19.6*	7.5	-6.7
O=C(NC(=S)N1CCN(c2ccc(C(F)(F)F)cc2[N+](=O)[O-])CC1)c1cccs1	-0.2	5.2	x	31.2*	46.9*	9.5*
COc1ccc2[nH]c(=O)c(CN(C(C)=O)c3cc(C)ccc3C)cc2c1	x	0.3	-3.5	4.0	x	x
Cc1cc(NC(=O)c2cccs2)n(-c2nc3ccccc3[nH]2)n1	0.0	-2.8	49.1	-6.0	x	x
Cc1ccc(S(=O)(=O)N2C3CC(c4ccccc4)N(S(=O)(=O)c4cccc(Cl)c4)CC3C(=O)C[C@H]2c2ccccc2)cc1 (some centres not stated)	x	-9.1	x	5.0	x	x
COCCN(C(=O)CC1C(=O)NCCN1Cc1ccc(-c2ccccc2)cc1)C(C)C (configuration not stated)	-0.1	0.5	-2.0	-4.1	x	x
O=C(/C=C/c1cccs1)NC(=S)NNC(=O)c1ccccc1O	0.0	-4.0	-8.6	42.2*	32.2*	2.8	535nm interf DR=>122
Cc1cc(C(=O)CN2CCC(C)CC2)c(C)n1-c1ccccc1F	0.0	1.6	x	19.3*	4.0	-21.7
O=C(NNC(=S)Nc1ccc(F)cc1)c1cccc([N+](=O)[O-])c1	-0.2	5.0	5.8	24.7*	30.5*	0.3
C/C(=N\NC(=O)COc1cccc(C)c1)c1ccc2ccccc2c1O	0.0	-5.1	3.8	22.3*	38.8*	6.0*
Cc1cc([N+](=O)[O-])nn1CC(=O)NCc1nc2ccccc2[nH]1	-0.1	3.1	-5.8	0.0	x	x
CC(C)c1cc(C(=O)NCc2ccc(F)cc2)c(N)s1	x	-0.3	x	21.2*	23.7*	1.8
O=C(COc1ccc2ccccc2c1)Nc1nnc(-c2ccco2)s1	-0.1	x	x	x	x	x
COc1ccc(C(=O)NC(=S)NNC(=O)c2ccccc2C)cc1	0.0	x	27.4	24.8*	29.1*	-1.5
O=C(NNC(=S)Nc1ccccc1)c1ccncc1	0.0	5.2	8.8	7.2	x	x
CC(=O)c1ccc(Nc2nc(C(N)C3CCCCC3)cs2)cc1 (configuration not stated)	x	-5.3	14.2	13.6	x	x
CCOC(=O)C1=C(C(=O)OCC)C2N(Cc3ccc(C#N)cc3)c3ccccc3[C@@]23C[C@@H](C(=O)OC)N(S(=O)(=O)c2cccs2)C3=N1 (some centres not stated)	x	x	x	-2.9	x	x
Cc1ccc(C2CC2C(=O)NNC(=S)Nc2cccc(Cl)c2)cc1 (configuration not stated)	-0.1	6.2	x	22.6*	-9.3	10.0*
COc1ccc(/C=C/C(=O)NC(=S)NNC(=O)c2ccco2)cc1	0.0	5.6	x	24.9*	52.8*	-8.4	535nm interf DR=>122
Cn1ccc2c(N3CCCCCCC3)cc3c(c21)C1CCC3O1 (configuration not stated)	x	2.4	x	19.5*	31.9*	-7.2	535nm interf DR=>122
COc1cccc(/C(O)=C2/C(=O)C(=O)N(CCCN3CCOCC3)C2c2ccncc2)c1 (configuration not stated)	0.1	-6.0	-12.0	1.5	x	x
CCN1/C(=C/c2cc[n+](CCCS(=O)(=O)[O-])c3ccccc23)Sc2ccccc21	0.0	-97.7	x	4.4	x	x
CCNC(=S)N1CCC(n2cnc3ccccc32)CC1	0.1	2.5	-24.9	2.5	x	x
COCCn1c(N)c(N(Cc2ccccc2)C(=O)Cc2c(Cl)cccc2Cl)c(=O)[nH]c1=O	0.1	1.8	4.4	1.7	x	x
O=C(Nc1cccnc1)c1cn(-c2ccccc2)nc1-c1cccs1	0.0	-3.2	x	-24.3	x	x
CN(C)c1ccc(-c2nc3ncc(Cl)cc3[nH]2)cc1	x	x	x	10.0	x	x
N#Cc1cnn2c(=O)[nH]cnc12	x	-6.7	-6.1	0.6	x	x
O=C(NNC(=S)Nc1cccc(Cl)c1)c1ccccc1OC(F)F	-0.1	2.4	x	24.7*	42.5*	2.4	535nm interf DR=>122
COc1cccc(NC(=S)NNC(=O)c2ccccc2OC(F)F)c1	0.0	4.5	x	25.2*	30.8*	5.7
